The text below walks through data of ChEMBL document CHEMBL4706745, “Balanced Intersystem Crossing in Iodinated Silicon-Fluoresceins Allows New Class of Red Shifted Theranostic Agents” (ACS Med Chem Lett, 2021).

Activity calls are given as the source filed them. The calls are words filed in the database; no cut-off is given here.

Data set [1] relates to HCT-116. Kind of data set: Induction of apoptosis in human HCT-116 cells at 5 uM irradiated with 595 +/- 5 nanometer LED light for 2 hrs in presence of NaN3 by annexin V-FITC and PI staining based confocal microscopic analysis. In kind it is functional, cell-based. A digest of the protocol:
(§1)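 Cells treated with 5 μM and either kept dark or irradiated 2 h with a 595 nm LED, with or without NaN3. Annexin V-FITC (early apoptosis) and PI (late apoptosis/necrosis) staining 30 min after PDT, then confocal imaging. DMSO 0.5% vehicle control.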

For data set [2], the system named is HCT-116. The data set can be described thus: Induction of apoptosis in human HCT-116 cells assessed as increase in necrotic cells at 5 uM irradiated with 595 +/- 5 nanometer LED light for 2 hrs by annexin V-FITC and PI staining based confocal microscopic analysis. In kind it is functional, cell-based. A digest of the protocol:
as §1

A short description of data set [3]: Induction of singlet oxygen generation in DMSO/ADMDA solution assessed as decrease in ADMDA absorption irradiated with 630 nanometer LED light at 5 uM. It is filed as functional.
In data set [4] the test system is HCT-116. Kind of data set: Phototoxicity against human HCT-116 cells assessed as reduction in cell viability irradiated with 595 and 630 nanometer LED light and further incubated for 24 hrs by MTT assay. It is filed as functional, cell-based. As to conditions: dose 0.5-20 µM. A digest of the protocol: (§2)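 MTT viability assay. Cells incubated with 0.5–20 μM, then irradiated with a 595 nm (9.83 mW/cm2) or 630 nm (24.3 mW/cm2) LED for 1 or 2 h, followed by 23 or 22 h dark respectively. Light alone and vehicle controls included. Mean ± SD, n = 4.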
On the technique in general: Tetrazolium assays rely on reduction of a dye to a coloured formazan, in cell work by metabolically active cells.

The nature of data set [5]: Photostability in pH 7.4 PBS buffer at 614/630 nanometer irradiated with 595 nanometer LED light for 2 hrs by measuring fluorescence peak. Conditions: pH 7.4, 2 h. In kind it is physicochemical. A digest of the protocol:
(§3)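 Absorption at 614 nm and emission at 630 nm tracked under continuous 595 or 630 nm LED irradiation for 2 h in PBS (pH 7.4, 0.5% DMSO).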

Data set [6] can be described thus: Induction of singlet oxygen generation in pH 7.4 DMSO solution at 614 nanometer assessed as singlet oxygen quantum yield irradiated with 595 nanometer LED light. In kind it is functional.
In data set [7] the test system is MDA-MB-231. Kind of data set: Induction of ROS generation in human MDA-MB-231 cells at 5 uM incubated for 2 hr by DCFH2-DA staining based confocal microscopic analysis. In kind it is cell-based. As to conditions: mda-mb-231, 2 h. In outline:
(§4)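 Cells loaded with 5 μM compound and the ROS sensor DCFH2-DA; kept dark or irradiated with a 595 nm LED for 2 h, with or without NaN3 as singlet oxygen quencher. Green emission imaged by confocal microscopy. Controls: DMSO 0.5% vehicle and H2O2 (500 μM, 2 h) as positive control.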

Data set [8] can be described thus: Induction of singlet oxygen generation in pH 7.4 DMSO solution at 614 nanometer assessed as singlet oxygen quantum yield irradiated with 630 nanometer LED light. In kind it is functional.
Data set [9] in a line: Fluorescence property of the compound in pH 7.4 PBS buffer assessed as fluorescence quantum yield by fluorescence spectrophotometric method. It is filed as physicochemical.
In data set [10] the test system is MDA-MB-231. The data set can be described thus: Phototoxicity against human MDA-MB-231 cells assessed as reduction in cell viability irradiated with 595 and 630 nanometer LED light and further incubated for 24 hrs by MTT assay. It is filed as functional, cell-based. As to conditions: dose 0.5-20 µM. In outline:
as §2

Data set [11] can be described thus: Induction of singlet oxygen generation in DMSO solution using singlet oxygen sensor green assessed as increase in SOSG intensity irradiated with 630 nanometer LED light at 5 uM. In kind it is functional.
Data set [12] is described as follows: Drug uptake in human HCT-116 cells assessed as cytosolic red emission at 5 uM incubated for 2 hrs by Hoechst-33342 staining based confocal microscopic analysis. It is filed as ADME, cell-based. As to conditions: hct-116, 2 h. A digest of the protocol: (§5)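 Cells incubated with 5 μM for 2 h and washed before confocal imaging of intracellular red emission.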

The subject of data set [13] is MDA-MB-231. The data set can be described thus: Induction of apoptosis in human MDA-MB-231 cells at 5 uM irradiated with 595 +/- 5 nanometer LED light for 2 hrs in presence of NaN3 by annexin V-FITC and PI staining based confocal microscopic analysis. In kind it is functional, cell-based. A digest of the protocol: as §1
Data set [14] deals with HCT-116. Kind of data set: Induction of ROS generation in human HCT-116 cells at 5 uM incubated for 2 hr by DCFH2-DA staining based confocal microscopic analysis. In kind it is cell-based. Conditions: hct-116, 2 h. A digest of the protocol: as §4
The nature of data set [15]: Drug uptake in human MDA-MB-231 cells assessed as cytosolic red emission at 5 uM incubated for 2 hrs by Hoechst-33342 staining based confocal microscopic analysis. In kind it is ADME, cell-based. As to conditions: mda-mb-231, 2 h. In outline: as §5
A short description of data set [16]: Photostability in pH 7.4 PBS buffer at 614/630 nanometer irradiated with 630 nanometer LED light for 2 hrs by measuring fluorescence peak. It is filed as physicochemical. As to conditions: pH 7.4, 2 h. In outline: as §3
Data set [17] has as its system MDA-MB-231. The data set can be described thus: Induction of ROS generation in human MDA-MB-231 cells at 5 uM irradiated with 595 +/- 5 nanometer LED light for 2 hr by DCFH2-DA staining based confocal microscopic analysis. In kind it is functional, cell-based. In outline: as §4
The nature of data set [18]: Induction of singlet oxygen generation in DMSO/ADMDA solution assessed as decrease in ADMDA absorption irradiated with 595 nanometer LED light at 5 uM. It is filed as functional. A digest of the protocol:
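5 μM compound mixed with the water-soluble trap ADMDA in oxygen-saturated PBS (pH 7.4, 0.5% DMSO), then LED irradiated (595 nm at 9.83 mW/cm2). Decrease in ADMDA absorption monitored, with the first 40 s kept in the dark.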

The nature of data set [19]: Induction of singlet oxygen generation in DMSO solution using singlet oxygen sensor green assessed as increase in SOSG intensity irradiated with 595 nanometer LED light at 5 uM. In kind it is functional. In outline: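 5 μM compound with singlet oxygen sensor green (SOSG); increase in SOSG emission monitored during 595 nm LED irradiation (9.83 mW/cm2).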
In data set [20] the test system is MDA-MB-231. Kind of data set: Induction of apoptosis in human MDA-MB-231 cells assessed as increase in necrotic cells at 5 uM irradiated with 595 +/- 5 nanometer LED light for 2 hrs by annexin V-FITC and PI staining based confocal microscopic analysis. It is filed as functional, cell-based. A digest of the protocol: as §1
Data set [21] concerns HCT-116. Kind of data set: Induction of ROS generation in human HCT-116 cells at 5 uM irradiated with 595 +/- 5 nanometer LED light for 2 hr by DCFH2-DA staining based confocal microscopic analysis. In kind it is functional, cell-based. In outline:
as §4

Data set [22] has as its system MDA-MB-231. Kind of data set: Cytotoxicity against human MDA-MB-231 cells assessed as reduction in cell viability at 0.5 to 20 uM incubated for 24 hrs by MTT assay. In kind it is cell-based. Conditions: mda-mb-231, 24 h, dose 0.5-20 µM. A digest of the protocol: (§6)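 Cells exposed to 0.5–20 μM for 24 h in the dark, then assessed by MTT for viability. Vehicle control included. Mean ± SD, n = 4.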

In data set [23] the test system is HCT-116. The data set can be described thus: Cytotoxicity against human HCT-116 cells assessed as reduction in cell viability at 0.5 to 20 uM incubated for 24 hrs by MTT assay. It is filed as cell-based. Conditions: hct-116, 24 h, dose 0.5-20 µM. A digest of the protocol:
as §6

`C[Si]1(C)C2=C(I)C(=O)C(I)=CC2=C(c2ccccc2C(=O)O)c2cc(I)c(O)c(I)c21`: the outcome with HCT-116 [1], with HCT-116 [2], with MDA-MB-231 [13] and with MDA-MB-231 [20] was inactive. Further, the outcome (in [3]; in [11]; in the data set with MDA-MB-231 [17]; in data set [18]; in data set [19]; in the data set with HCT-116 [21]) was Active. The inhibition result with HCT-116 [4] and with MDA-MB-231 [10] was “Dose-dependent effect” each time. In addition, the Stabilty result in [5] and in [16] was “Stable” each time. Besides, the Activity in data set [6] was 45%; in the data set on MDA-MB-231 [7], “Non-Toxic”; in [8], 30%; in [9] it was 11%; with HCT-116 [14] it was “Non-Toxic”; in the data set on MDA-MB-231 [22] it was “Non-Toxic”. Besides, the Activity entry with HCT-116 [23] is “Non-Toxic”. In addition, the Drug uptake entry in [12] and in data set [15] was “Active” in each case.
